# Compound activity from PubChem.
# H69AR inhibit = growth inhibitors of human H69AR lung tumor cells. H69AR lung tumor viability, ATP luminescence, 72 h; stronger effect = lower value. viability, % at 10 µM. 6% of 85,000 active. AID 598;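 active means viability at or below 40%; inactive means viability above 40%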;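 further: multidrug resistant small cell line overexpressing MRP-1 efflux transporter; 100% = mean luminescence of untreated control wells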
# HCT116 bCat-KO = beta-catenin-lacking colon tumor cell growth suppression. HCT116 beta-catenin knockout viability, CellTiter-Glo, 60 h; stronger effect = lower value. AID 818. 1.5% of 140,000 active. viability, % at 10 µM;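 active means viability at or under a set limit, the compound median less 4 SD, cut at about 6% in these data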;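 further: 0% = Hyamine 1622 control at 20 µM and 100% = untreated cell control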
# Lung fibro prol = blocks proliferation of human lung fibroblasts; LL 47 human lung fibroblast viability, ATP luminescence; stronger effect = lower value; viability, % at 10 µM; 1.1% of 85,000 active; AID 719;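 active means viability at or below 50% in the single dose screen; inactive means viability above 50%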;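 further: compound exposure lasted 72 h before the ATP readout; 100% = median luminescence of untreated cell-only wells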
#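 Material: Human LL 47 lung fibroblast cells | Input: 1,150 cells/well | Buffer or medium: IMEM plus 15% FBS | Compound dosing: 0.1% DMSO in all compound wells | Times: Overnight cell rest, 72 h compound treatment at 37 °C | Signal: CellTiter-Glo luminescence measuring cellular ATP | Measure: % viability versus median cells-only luminescence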
# HCT116 PTEN-null = PTEN-deleted cell growth suppression. AID 827. 1.2% of 140,000 active. HCT116 PTEN-null viability, CellTiter-Glo, 60 h; stronger effect = lower value. viability, % at 10 µM;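 active means viability at or below a set limit, 4 SD under the median of all tested compounds, cut at about 3.7% in these data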;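 further: PTEN knockout HCT116 line with beta catenin targeted HCT116 as companion control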
# HUVEC inhibit = human endothelial cell proliferation inhibition; 1.1% of 86,000 active; HUVEC proliferation, CellTiter-Glo luminescence, 72 h; stronger effect = lower value; AID 648; viability, % at 10 µM (by protocol);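 active means viability at or below 30%; inactive means viability above 30%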;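 further: 100% = median luminescence of DMSO-only cell control wells on each plate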
# * hit, by the source's call; nt = not tested or not shown. Shown is part of a subset that was picked to be rich in hits.
SMILES,H69AR inhibit,HCT116 bCat-KO,Lung fibro prol,HCT116 PTEN-null,HUVEC inhibit
CC(C)CNC(=O)c1cc2nc3c(c(C(F)(F)F)n2n1)CCc1ccccc1-3,78,112,107,98,125
O=C(NC(c1ccc(Cl)cc1)c1c(O)ccc2ccccc12)c1ccccc1 (configuration not stated),nt,1.1*,nt,0.6*,nt
Cc1onc(-c2c(Cl)cccc2Cl)c1C(=O)N1CCCc2ccccc21,12*,27,77,23,68
CCOC(=O)CSC1=C(C#N)C(c2ccccc2OCC)C(C(=O)OCC)C(=O)N1 (configuration not stated),92,91,92,105,105
CC1(C)CC(=O)C(C(C#Cc2ccccc2)C2=C(O)CC(C)(C)CC2=O)=C(O)C1,29*,80,83,93,82
Cc1cc(C(=O)CSc2nnc(-c3cccnc3)n2-c2ccccc2F)c(C)n1C,34*,58,93,52,112
COc1cc(NC(=O)CN2C(=O)NC(c3ccccc3)(c3ccccc3)C2=O)c(C)cc1[N+](=O)[O-],nt,82,nt,77,nt
COn1c(C)c(C(C)=O)c2c3nonc3ccc21,33*,93,90,87,80
Cc1ccc(NC2=C(NCCO)C(=O)c3ccccc3C2=O)cc1,nt,61,nt,62,nt
Cn1c(=N)n(CC(O)c2cccc3ccccc23)c2ccccc21 (configuration not stated),26*,29,84,32,88
O=C(c1ccc(Cn2c(=O)[nH]c3ccccc3c2=O)cc1)N1CCN(c2ccc(Cl)cc2)CC1,36*,16,111,15,68
CSc1ccc(N2C(=O)NC3(CCCCC3)C2=O)cc1,95,106,103,107,109
O=C(Nc1ccccc1NC(=O)c1ccco1)c1ccco1,96,52,102,60,112
CCc1nnc(NC(=O)CSc2nnc(COc3ccccc3)n2-c2ccc(C)cc2)s1,87,93,98,84,99
CCC1(C)Cc2c(sc3c2c(=O)n(C)c2nnc(SCc4ccccc4)n32)CO1 (configuration not stated),15*,72,100,71,70
N#CC1=C(N)Oc2ccc3ccc(O)cc3c2C1c1ccsc1 (configuration not stated),nt,36,nt,17,nt
Cc1cc(/C=N/n2cnnc2)c(C)n1-c1ccc(OCc2ccc(Cl)cc2)cc1,5.8*,5.3*,82,6,64
O=C(CSC1=N/C(=C/c2ccc(Cl)c(Cl)c2)C(=O)N1c1ccccc1F)NC1CC1,nt,68,nt,78,nt
Oc1ccccc1/C=N/n1cnn(Cc2ccccc2Cl)c1=S,nt,97,nt,94,nt
COc1ccc2[nH]c(C)c(CCN(Cc3cccs3)C(=S)Nc3ccc(F)cc3)c2c1,37*,62,100,63,88
Cc1ccc(S(=O)(=O)Oc2ccc3c(c2)O/C(=C\c2cccnc2)C3=O)cc1,25*,81,96,89,99
CCOC(=O)c1oc2ccccc2c1NC(=O)c1cccc(OC)c1OC,30*,54,89,45,63
Cc1ccc2oc(-c3ccc(NC(=O)CC(C)C)cc3)nc2c1,98,86,94,102,106
O=S(=O)(c1ccc(NC2CCCc3ccccc32)nc1)N1CCOCC1 (configuration not stated),81,83,90,82,96
COC(=O)COc1ccc(S(=O)(=O)Nc2ccc3c(c2)OCO3)cc1Cl,104,93,44*,99,2.3*
SMILES,H69AR inhibit,HCT116 bCat-KO,Lung fibro prol,HCT116 PTEN-null,HUVEC inhibit
Cc1cc2nc(/N=C(\N)NC(=O)N3c4ccccc4Sc4ccccc43)nc(C)c2cc1C,nt,86,nt,79,nt
CCOC(=O)c1nnc(-c2ccccc2)nc1NCc1ccccc1,nt,102,nt,99,nt
Cc1cccc(-n2nnc(C(=O)NC3CCCc4ccccc43)c2N)c1 (configuration not stated),19*,64,94,57,67
O=C(Nc1ccccc1[N+](=O)[O-])c1nc[nH]c1C(=O)NCCO,nt,97,nt,96,nt
Cc1nc2ncnn2c(N2CCN(c3cccc(C(F)(F)F)c3)CC2)c1C,33*,24,95,28,82
COC(=O)c1[nH]c2ccc(C)cc2c1NC(=O)NC1CCCCC1,49,5.2*,96,36,90
Cc1c(/C=N/n2cnnc2)c2ccccc2n1CCOc1ccccc1,32*,94,nt,101,77
COC(=O)c1ccc(COc2ncnc3c(Cl)cc(Cl)cc23)o1,88,101,90,97,95
